# Measured values published in ChEMBL document CHEMBL4229376, “Optimization of the pharmacokinetic properties of potent anti-trypanosomal triazine derivatives” (Eur J Med Chem, 2018).
# Active and inactive are the calls of the source. No cut-off for these calls is given here.
# Assays:
# Trypanosoma cruzi = test: Antitrypanosomal activity against nifurtimox-sensitive Trypanosoma cruzi Tulahuen CL2 infected in human MRC5 SV2 cells assessed as reduction in parasite burden after 168 hrs by CPRG and Nonidet based spectrophotometric analysis; format: functional, organism-based; conditions: Tulahuen CL2, MRC-5 SV2, 168 h
# Leishmania infantum = test: Antileishmanial activity against Leishmania infantum MHOM/MA (BE)/67 amastigotes infected in primary peritoneal mouse macrophages after 120 hrs by giemsa staining-based microscopic analysis; format: functional, organism-based; conditions: MHOM/MA (BE)/67, 120 h
# Plasmodium falciparum = test: Antiplasmodial activity against chloroquine-resistant Plasmodium falciparum K1 infected in human erythrocytes after 72 hrs by Malstat reagent-based spectrophotometric analysis; format: functional, organism-based; conditions: K1, 72 h
# [1] = Drug metabolism in mouse liver microsomes assessed as UGT mediated compound […] by measuring parent compound remaining at 5 uM after 60 mins in presence of UDPGA by UPLC/MS/ESI analysis; format: ADME; conditions: 1 h
# Outline: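 Metabolic stability was run with mouse liver microsomal fraction (S9) and read as percent parent compound remaining over incubation time. Diclofenac served as the reference compound.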
# [2] = Drug metabolism in human liver microsomes assessed as CYP450 mediated compound […] by measuring parent compound remaining at 5 uM after 15 mins in presence of NADPH by UPLC/MS/ESI analysis; format: ADME; conditions: read-out: Stability
# [3] = system: Trypanosoma brucei brucei; test: Antitrypanosomal activity against Trypanosoma brucei brucei Squib 427 infected in Swiss mouse assessed as mouse survival at 50 mg/kg, po administered as single dose for 5 days and measured on day 14 post infection; format: functional, organism-based
# Outline: (§1)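 Acute T. b. brucei mouse infection model. Dosing was PO or IP at 10–50 mg/kg, once (SID) or twice (BID) daily for 5 days after infection, with 3 mice per group. […] Read-outs were mean survival time and survivors on day 14 post infection.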
# [4] = system: Trypanosoma brucei brucei; test: Antitrypanosomal activity against Trypanosoma brucei brucei Squib 427 infected in Swiss mouse assessed as mouse survival at 50 mg/kg, po bid for 5 days and measured on day 14 post infection; format: functional, organism-based; outline: as §1
# [5] = system: Trypanosoma brucei brucei; test: Antitrypanosomal activity against Trypanosoma brucei brucei Squib 427 infected in Swiss mouse assessed as mouse survival at 10 mg/kg, ip administered as single dose for 5 days and measured on day 14 post infection; format: functional, organism-based; outline: as §1
# [6] = system: Trypanosoma brucei brucei; test: Antitrypanosomal activity against Trypanosoma brucei brucei Squib 427 infected in Swiss mouse assessed as mean survival days at 50 mg/kg, po administered as single dose for 5 days; format: functional
# Outline: (§2)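 Acute mouse infection model with T. b. brucei. Dosing ran for 5 days after infection, orally or intraperitoneally, once or twice daily. Groups were 3 mice each, with vehicle-treated infected controls. The read-out was mean survival time in days, plus the number of survivors on day 14 post-infection.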
# [7] = system: Trypanosoma brucei brucei; test: Antitrypanosomal activity against Trypanosoma brucei brucei Squib 427 infected in Swiss mouse assessed as mean survival days at 50 mg/kg, po bid for 5 days; format: functional; outline: as §2
# [8] = Drug metabolism in human plasma assessed as parent compound remaining after 15 mins by UPLC/MS/ESI analysis; format: ADME, cell-free; conditions: read-out: Stability
# [9] = Drug metabolism in human plasma assessed as parent compound remaining after 30 mins by UPLC/MS/ESI analysis; format: ADME, cell-free; conditions: read-out: Stability
# [10] = Drug metabolism in human plasma assessed as parent compound remaining after 60 mins by UPLC/MS/ESI analysis; format: ADME, cell-free; conditions: read-out: Stability
# [11] = Drug metabolism in human plasma assessed as parent compound remaining after 1440 mins by UPLC/MS/ESI analysis; format: ADME, cell-free; conditions: read-out: Stability
# Outline: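 Compound incubated in human plasma for 24 h at 37 °C, and the fraction of parent compound remaining was determined.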
# [12] = Protein binding in mouse plasma at 2 uM after 6 hrs by equilibrium dialysis and LC-MS analysis; format: ADME, cell-free; conditions: read-out: PPB (converted)
# [13] = system: Trypanosoma brucei brucei; test: Antitrypanosomal activity against Trypanosoma brucei brucei Squib 427 assessed as reduction in parasite growth at 7 to 14 times IC50 after 48 hrs resazurin dye-based fluorimetric analysis; format: functional, organism-based
# Outline: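 In vitro time course of T. b. brucei growth in the presence of compound, with parasite growth expressed as % of control.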
# [14] = Drug level in Swiss mouse blood infected with Trypanosoma brucei brucei Squib 427 at 50 mg/kg, po bid for 5 days measured after 4 hrs after last dose by UPLC/MS/ESI analysis; format: ADME, organism-based; conditions: whole blood, read-out: Drug uptake
# [15] = Drug level in Swiss mouse blood infected with Trypanosoma brucei brucei Squib 427 at 25 mg/kg, po bid for 5 days measured after 1 hr after last dose by UPLC/MS/ESI analysis; format: ADME, organism-based; conditions: whole blood, read-out: Drug uptake
# [16] = Drug uptake in Swiss mouse blood at 50 mg/kg, po administered as single dose after 0.25 hrs by UPLC/MS/ESI analysis; format: ADME, organism-based; conditions: whole blood, read-out: Drug uptake
# Outline: (§3)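 Mice were given the compound orally as a single dose of either 25 or 50 mg/kg, one group per dose. Plasma concentrations were followed over time up to 24 h, and the pharmacokinetic parameters were derived from the concentration-time profile.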
# [17] = Drug uptake in Swiss mouse blood at 50 mg/kg, po administered as single dose after 24 hrs by UPLC/MS/ESI analysis; format: ADME, organism-based; conditions: whole blood, read-out: Drug uptake; outline: as §3
# [18] = Drug uptake in Swiss mouse blood at 25 mg/kg, po administered as single dose after 1 hr by UPLC/MS/ESI analysis; format: ADME, organism-based; conditions: whole blood, read-out: Drug uptake; outline: as §3
# [19] = Drug uptake in Swiss mouse blood at 25 mg/kg, po administered as single dose after 2 hrs by UPLC/MS/ESI analysis; format: ADME, organism-based; conditions: whole blood, read-out: Drug uptake; outline: as §3
# [20] = AUC (0 to >4 hrs) in Swiss mouse infected with Trypanosoma brucei brucei Squib 427 at 50 mg/kg, po bid for 5 days by UPLC/MS/ESI analysis; format: ADME, organism-based; conditions: in vivo
# [21] = Cmax in Swiss mouse infected with Trypanosoma brucei brucei Squib 427 at 25 mg/kg, po administered as single dose after 24 hrs by UPLC/MS/ESI analysis; format: ADME, organism-based; set-up: dose 25 mg/kg, route oral; conditions: in vivo
# [22] = Clearance in Swiss mouse infected with Trypanosoma brucei brucei Squib 427 at 25 mg/kg, po administered as single dose after 24 hrs by UPLC/MS/ESI analysis; format: ADME, organism-based; conditions: in vivo
# [23] = Tmax in Swiss mouse at 25 mg/kg, po administered as single dose after 24 hrs by UPLC/MS/ESI analysis; format: ADME, organism-based; conditions: in vivo; outline: as §3
# [24] = Cmax in Swiss mouse at 25 mg/kg, po administered as single dose after 24 hrs by UPLC/MS/ESI analysis; format: ADME, organism-based; set-up: dose 25 mg/kg, route oral; conditions: in vivo
# Outline: (§4)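 Mice in groups received one oral dose of 25 or 50 mg/kg. Plasma concentrations were followed over time up to 24 h, and PK parameters including T1/2 were derived from the concentration–time profile.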
# [25] = Half life in Swiss mouse at 25 mg/kg, po administered as single dose after 24 hrs by UPLC/MS/ESI analysis; format: ADME, organism-based; conditions: in vivo; outline: as §3
# [26] = Clearance in Swiss mouse at 25 mg/kg, po administered as single dose after 24 hrs by UPLC/MS/ESI analysis; format: ADME, organism-based; conditions: in vivo; outline: as §4
# [27] = Ratio of Cmax in Swiss mouse at 50 mg/kg, po administered as single dose after 24 hrs by LC-MS analysis to IC50 for antitrypanosomal activity against suramin-sensitive Trypanosoma brucei brucei Squib 427 after 72 hrs by resazurin dye-based fluorimetric analysis; format: ADME, organism-based; conditions: in vivo
# [28] = Protein binding in mouse plasma at 10 uM after 6 hrs by equilibrium dialysis and LC-MS analysis; format: ADME, cell-free; conditions: read-out: PPB (converted)
# [29] = Protein binding in 10% FBS in Trypanosoma brucei culture medium assessed as drug recovery at 10 uM after 6 hrs by equilibrium dialysis and LC-MS analysis; format: ADME, cell-free, Bos taurus, Serum; conditions: cattle, read-out: Drug recovery
compound,measurement,setting,value
Nc1nc(Nc2ccc(F)cc2)nc(Oc2ccc(F)cc2)n1,IC50,Trypanosoma cruzi,> 64 µM
same,IC50,Leishmania infantum,> 64 µM
same,IC50,Plasmodium falciparum,> 64 µM
same,Stability,[1],101%
same,"remaining at 0.25 h, 5 µM",[2],93%
same,Activity,[3],inactive
same,Activity,[4],inactive
same,Activity,[5],inactive
same,MST,[6],7 days
same,MST,[7],5.7 days
same,remaining at 0.25 h,[8],80%
same,remaining at 0.5 h,[9],91%
same,remaining at 1 h,[10],88%
same,remaining at 24 h,[11],87%
same,"fraction unbound at 6 h, 2 µM",[12],0.04
same,Activity,[13],inactive
same,concentration at 4 h,[14],800 ng/mL
same,concentration at 1 h,[15],2410 ng/mL
same,concentration at 0.25 h,[16],1320 ng/mL
same,concentration at 24 h,[17],150 ng/mL
same,concentration at 1 h,[18],1180 ng/mL
same,concentration at 2 h,[19],1320 ng/mL
same,AUC,[20],9350 ng·h/mL
same,Cmax,[21],2690 ng/mL
same,CL/F,[22],176 mL/min
same,Tmax,[23],2.3 h
same,Cmax,[24],1180 ng/mL
same,half-life,[25],4.14 h
same,CL/F,[26],70.1 mL/min
same,Ratio,[27],10
same,"fraction unbound at 6 h, 10 µM",[28],0.023
same,"recovery at 6 h, 10 µM",[29],71.1%
